Reference: ChEMBL document CHEMBL4007456, “Heterocyclyl Tetracyclines. 1. 7-Trifluoromethyl-8-Pyrrolidinyltetracyclines: Potent, Broad Spectrum Antibacterial Agents with Enhanced Activity against Pseudomonas aeruginosa” (2017)
Values after ≈ are worked out from the molar mass of the structure shown.

Tested on: Klebsiella pneumoniae
Assay: Antibacterial activity against gram-negative Klebsiella pneumoniae KP153 harboring tet(A) by CLSI method
Format: functional
Summary of the method: (§1)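 CLSI broth microdilution MIC in fresh cation-adjusted Mueller Hinton broth, supplemented with defibrinated horse blood where appropriate. Compounds serially diluted in sterile deionized water. Runs accepted when comparator antibiotics against ATCC quality-control strains fell within recommended ranges.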

| SMILES | MIC |
| --- | --- |
| CN(C)[C@@H]1C(O)=C(C(N)=O)C(=O)[C@@]2(O)C(O)=C3C(=O)c4c(O)cccc4[C@@](C)(O)[C@H]3C[C@@H]12 [TETRACYCLINE] | > 32 mg/L |
| CN1CCCCCC1c1cc(O)c2c(c1Cl)C[C@H]1C[C@H]3[C@H](N(C)C)C(O)=C(C(N)=O)C(=O)[C@@]3(O)C(O)=C1C2=O (stereo not given in full) | 1 mg/L (≈ 1.79 µM) |

Tested on: Klebsiella pneumoniae
Assay: Antibacterial activity against gram-negative Klebsiella pneumoniae KP194 by CLSI method
Format: functional
Summary of the method: (§2)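 Broth microdilution MIC per CLSI in cation-adjusted Mueller Hinton broth, prepared fresh and held at 4 °C. Defibrinated horse blood added where appropriate. Compounds serially diluted in sterile deionized water. Strains from ATCC unless otherwise noted. Runs accepted when comparator antibiotics fell within QC ranges for ATCC quality control strains.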

| SMILES | MIC |
| --- | --- |
| CN(C)[C@@H]1C(O)=C(C(N)=O)C(=O)[C@@]2(O)C(O)=C3C(=O)c4c(O)cccc4[C@@](C)(O)[C@H]3C[C@@H]12 [TETRACYCLINE] | 16 mg/L (≈ 36 µM) |
| CN1CCCCCC1c1cc(O)c2c(c1Cl)C[C@H]1C[C@H]3[C@H](N(C)C)C(O)=C(C(N)=O)C(=O)[C@@]3(O)C(O)=C1C2=O (stereo not given in full) | 16 mg/L (≈ 28.6 µM) |

Tested on: Proteus mirabilis
Assay: Antibacterial activity against gram-negative Proteus mirabilis PM122 by CLSI method
Format: functional
Summary of the method: (§3)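 Defibrinated horse blood added where appropriate. Compounds serially diluted in sterile deionized water. Strains from ATCC unless otherwise noted. Runs accepted when comparator antibiotics fell within QC ranges for ATCC quality control strains.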

| SMILES | MIC |
| --- | --- |
| CN1CCCCCC1c1cc(O)c2c(c1Cl)C[C@H]1C[C@H]3[C@H](N(C)C)C(O)=C(C(N)=O)C(=O)[C@@]3(O)C(O)=C1C2=O (stereo not given in full) | 4 mg/L (≈ 7.14 µM) |

Tested on: Pseudomonas aeruginosa
Assay: Antibacterial activity against gram-negative Pseudomonas aeruginosa PA169 by CLSI method
Format: functional
Summary of the method: as §3

| SMILES | MIC |
| --- | --- |
| CN1CCCCCC1c1cc(O)c2c(c1Cl)C[C@H]1C[C@H]3[C@H](N(C)C)C(O)=C(C(N)=O)C(=O)[C@@]3(O)C(O)=C1C2=O (stereo not given in full) | 32 mg/L (≈ 57.1 µM) |

Tested on: Acinetobacter baumannii
Assay: Antibacterial activity against gram-negative Acinetobacter baumannii AB250 by CLSI method
Format: functional
Summary of the method: as §2

| SMILES | MIC |
| --- | --- |
| CN(C)[C@@H]1C(O)=C(C(N)=O)C(=O)[C@@]2(O)C(O)=C3C(=O)c4c(O)cccc4[C@@](C)(O)[C@H]3C[C@@H]12 [TETRACYCLINE] | > 32 mg/L |
| CN1CCCCCC1c1cc(O)c2c(c1Cl)C[C@H]1C[C@H]3[C@H](N(C)C)C(O)=C(C(N)=O)C(=O)[C@@]3(O)C(O)=C1C2=O (stereo not given in full) | 2 mg/L (≈ 3.57 µM) |

Tested on: Stenotrophomonas maltophilia
Assay: Antibacterial activity against gram-negative Stenotrophomonas maltophilia SM256 by CLSI method
Format: functional
Summary of the method: as §2

| SMILES | MIC |
| --- | --- |
| CN(C)[C@@H]1C(O)=C(C(N)=O)C(=O)[C@@]2(O)C(O)=C3C(=O)c4c(O)cccc4[C@@](C)(O)[C@H]3C[C@@H]12 [TETRACYCLINE] | 16 mg/L (≈ 36 µM) |
| CN1CCCCCC1c1cc(O)c2c(c1Cl)C[C@H]1C[C@H]3[C@H](N(C)C)C(O)=C(C(N)=O)C(=O)[C@@]3(O)C(O)=C1C2=O (stereo not given in full) | 0.5 mg/L (≈ 0.893 µM) |

Tested on: Burkholderia cenocepacia
Assay: Antibacterial activity against gram-negative Burkholderia cenocepacia BC240 by CLSI method
Format: functional
Summary of the method: as §3

| SMILES | MIC |
| --- | --- |
| CN1CCCCCC1c1cc(O)c2c(c1Cl)C[C@H]1C[C@H]3[C@H](N(C)C)C(O)=C(C(N)=O)C(=O)[C@@]3(O)C(O)=C1C2=O (stereo not given in full) | 8 mg/L (≈ 14.3 µM) |

Tested on: Enterococcus faecalis
Assay: Antibacterial activity against gram-positive Enterococcus faecalis EFs327 harboring tet(M) by CLSI method
Format: functional
Summary of the method: as §1

| SMILES | MIC |
| --- | --- |
| CN(C)[C@@H]1C(O)=C(C(N)=O)C(=O)[C@@]2(O)C(O)=C3C(=O)c4c(O)cccc4[C@@](C)(O)[C@H]3C[C@@H]12 [TETRACYCLINE] | > 32 mg/L |

Tested on: Klebsiella pneumoniae
Assay: Antibacterial activity against gram-negative Klebsiella pneumoniae KP457 harboring blacTX-M-15 extended spectrum beta-lactamase gene by CLSI method
Format: functional
Summary of the method: as §1

| SMILES | MIC |
| --- | --- |
| CN(C)[C@@H]1C(O)=C(C(N)=O)C(=O)[C@@]2(O)C(O)=C3C(=O)c4c(O)cccc4[C@@](C)(O)[C@H]3C[C@@H]12 [TETRACYCLINE] | 8 mg/L (≈ 18 µM) |

Tested on: Proteus mirabilis
Assay: Antibacterial activity against gram-negative Proteus mirabilis PM385 by CLSI method
Format: functional
Summary of the method: as §2

| SMILES | MIC |
| --- | --- |
| CN(C)[C@@H]1C(O)=C(C(N)=O)C(=O)[C@@]2(O)C(O)=C3C(=O)c4c(O)cccc4[C@@](C)(O)[C@H]3C[C@@H]12 [TETRACYCLINE] | > 32 mg/L |

Tested on: Pseudomonas aeruginosa
Assay: Antibacterial activity against gram-negative Pseudomonas aeruginosa PA555 by CLSI method
Format: functional
Summary of the method: as §2

| SMILES | MIC |
| --- | --- |
| CN(C)[C@@H]1C(O)=C(C(N)=O)C(=O)[C@@]2(O)C(O)=C3C(=O)c4c(O)cccc4[C@@](C)(O)[C@H]3C[C@@H]12 [TETRACYCLINE] | > 32 mg/L |

Tested on: Enterobacter cloacae
Assay: Antibacterial activity against gram-negative Enterobacter cloacae EC1603 harboring tet(A) by CLSI method
Format: functional
Summary of the method: as §1

| SMILES | MIC |
| --- | --- |
| CN(C)[C@@H]1C(O)=C(C(N)=O)C(=O)[C@@]2(O)C(O)=C3C(=O)c4c(O)cccc4[C@@](C)(O)[C@H]3C[C@@H]12 [TETRACYCLINE] | > 32 mg/L |

Tested on: Staphylococcus aureus
Assay: Antibacterial activity against gram-positive Staphylococcus aureus SA101 by CLSI method
Format: functional
Summary of the method: as §2

| SMILES | MIC |
| --- | --- |
| CN(C)[C@@H]1C(O)=C(C(N)=O)C(=O)[C@@]2(O)C(O)=C3C(=O)c4c(O)cccc4[C@@](C)(O)[C@H]3C[C@@H]12 [TETRACYCLINE] | 0.25 mg/L (≈ 0.563 µM) |
| CN1CCCCCC1c1cc(O)c2c(c1Cl)C[C@H]1C[C@H]3[C@H](N(C)C)C(O)=C(C(N)=O)C(=O)[C@@]3(O)C(O)=C1C2=O (stereo not given in full) | 0.25 mg/L (≈ 0.446 µM) |

Tested on: Staphylococcus aureus
Assay: Antibacterial activity against gram-positive Staphylococcus aureus SA161 harboring tet(M) by CLSI method
Format: functional
Summary of the method: as §1

| SMILES | MIC |
| --- | --- |
| CN(C)[C@@H]1C(O)=C(C(N)=O)C(=O)[C@@]2(O)C(O)=C3C(=O)c4c(O)cccc4[C@@](C)(O)[C@H]3C[C@@H]12 [TETRACYCLINE] | > 32 mg/L |
| CN1CCCCCC1c1cc(O)c2c(c1Cl)C[C@H]1C[C@H]3[C@H](N(C)C)C(O)=C(C(N)=O)C(=O)[C@@]3(O)C(O)=C1C2=O (stereo not given in full) | 2 mg/L (≈ 3.57 µM) |

Tested on: Staphylococcus aureus
Assay: Antibacterial activity against gram-positive Staphylococcus aureus SA158 harboring tet(K) by CLSI method
Format: functional
Summary of the method: as §1

| SMILES | MIC |
| --- | --- |
| CN1CCCCCC1c1cc(O)c2c(c1Cl)C[C@H]1C[C@H]3[C@H](N(C)C)C(O)=C(C(N)=O)C(=O)[C@@]3(O)C(O)=C1C2=O (stereo not given in full) | 0.0313 mg/L (≈ 0.0559 µM) |

Tested on: Enterococcus faecalis
Assay: Antibacterial activity against gram-positive Enterococcus faecalis EF159 harboring tet(M) by CLSI method
Format: functional
Summary of the method: as §1

| SMILES | MIC |
| --- | --- |
| CN(C)[C@@H]1C(O)=C(C(N)=O)C(=O)[C@@]2(O)C(O)=C3C(=O)c4c(O)cccc4[C@@](C)(O)[C@H]3C[C@@H]12 [TETRACYCLINE] | > 32 mg/L |
| CN1CCCCCC1c1cc(O)c2c(c1Cl)C[C@H]1C[C@H]3[C@H](N(C)C)C(O)=C(C(N)=O)C(=O)[C@@]3(O)C(O)=C1C2=O (stereo not given in full) | 2 mg/L (≈ 3.57 µM) |

Tested on: Streptococcus pneumoniae
Assay: Antibacterial activity against gram-positive Streptococcus pneumoniae SP160 harboring tet(M) by CLSI method
Format: functional
Summary of the method: as §1

| SMILES | MIC |
| --- | --- |
| CN1CCCCCC1c1cc(O)c2c(c1Cl)C[C@H]1C[C@H]3[C@H](N(C)C)C(O)=C(C(N)=O)C(=O)[C@@]3(O)C(O)=C1C2=O (stereo not given in full) | 0.5 mg/L (≈ 0.893 µM) |

Tested on: Streptococcus pneumoniae
Assay: Antibacterial activity against gram-positive Streptococcus pneumoniae SP193 by CLSI method
Format: functional
Summary of the method: as §2

| SMILES | MIC |
| --- | --- |
| CN(C)[C@@H]1C(O)=C(C(N)=O)C(=O)[C@@]2(O)C(O)=C3C(=O)c4c(O)cccc4[C@@](C)(O)[C@H]3C[C@@H]12 [TETRACYCLINE] | 0.125 mg/L (≈ 0.281 µM) |
| CN1CCCCCC1c1cc(O)c2c(c1Cl)C[C@H]1C[C@H]3[C@H](N(C)C)C(O)=C(C(N)=O)C(=O)[C@@]3(O)C(O)=C1C2=O (stereo not given in full) | ≤ 0.0156 mg/L |

Tested on: Escherichia coli
Assay: Antibacterial activity against gram-negative Escherichia coli EC107 by CLSI method
Format: functional
Summary of the method: as §2

| SMILES | MIC |
| --- | --- |
| CN(C)[C@@H]1C(O)=C(C(N)=O)C(=O)[C@@]2(O)C(O)=C3C(=O)c4c(O)cccc4[C@@](C)(O)[C@H]3C[C@@H]12 [TETRACYCLINE] | 1 mg/L (≈ 2.25 µM) |
| CN1CCCCCC1c1cc(O)c2c(c1Cl)C[C@H]1C[C@H]3[C@H](N(C)C)C(O)=C(C(N)=O)C(=O)[C@@]3(O)C(O)=C1C2=O (stereo not given in full) | 0.0625 mg/L (≈ 0.112 µM) |

Tested on: Escherichia coli
Assay: Antibacterial activity against gram-negative Escherichia coli EC155 harboring tet(A) by CLSI method
Format: functional
Summary of the method: as §1

| SMILES | MIC |
| --- | --- |
| CN(C)[C@@H]1C(O)=C(C(N)=O)C(=O)[C@@]2(O)C(O)=C3C(=O)c4c(O)cccc4[C@@](C)(O)[C@H]3C[C@@H]12 [TETRACYCLINE] | > 32 mg/L |
| CN1CCCCCC1c1cc(O)c2c(c1Cl)C[C@H]1C[C@H]3[C@H](N(C)C)C(O)=C(C(N)=O)C(=O)[C@@]3(O)C(O)=C1C2=O (stereo not given in full) | 2 mg/L (≈ 3.57 µM) |
